{"source": "ChEMBL document CHEMBL2169846", "about": "“Design and synthesis of Pictet-Spengler condensation products that exhibit oncogenic-RAS synthetic lethality and induce non-apoptotic cell death” (Bioorg Med Chem Lett, 2012)", "key": {"[1]": {"assay": "Stability of the compound assessed as GSH adduct formation after 24 hrs by mass spectroscopy", "format": "physicochemical"}, "BJeH [2]": {"tested_on": "BJeH", "assay": "Induction of apoptosis in human BJeH cells expressing wild type RAS assessed as caspase 7 activation after 28 hrs by Apo-One assay", "format": "functional, cell-based", "outline": "(§1)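 BJ-TERT and BJ-TERT/LT/ST/RAS(V12) cells given compound as a two-fold, 14-point dilution series for 28 h. Alamar blue then added for viability, and caspase 3/7 activation detected by Apo-ONE in the same wells.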"}, "[3]": {"assay": "Stability of the compound in phosphate buffered saline after 24 hrs by mass spectroscopy", "format": "physicochemical", "conditions": "buffer"}, "BJeLR [4]": {"tested_on": "BJeLR", "assay": "Induction of apoptosis in human BJeLR cells expressing RAS G12V mutant assessed as caspase 7 activation after 28 hrs by Apo-One assay", "format": "functional, cell-based", "outline": "as §1"}, "[5]": {"target": "E3 ubiquitin-protein ligase Mdm2 (Homo sapiens) (UniProt Q00987)", "sequence (Q00987 whole entry, looked up)": "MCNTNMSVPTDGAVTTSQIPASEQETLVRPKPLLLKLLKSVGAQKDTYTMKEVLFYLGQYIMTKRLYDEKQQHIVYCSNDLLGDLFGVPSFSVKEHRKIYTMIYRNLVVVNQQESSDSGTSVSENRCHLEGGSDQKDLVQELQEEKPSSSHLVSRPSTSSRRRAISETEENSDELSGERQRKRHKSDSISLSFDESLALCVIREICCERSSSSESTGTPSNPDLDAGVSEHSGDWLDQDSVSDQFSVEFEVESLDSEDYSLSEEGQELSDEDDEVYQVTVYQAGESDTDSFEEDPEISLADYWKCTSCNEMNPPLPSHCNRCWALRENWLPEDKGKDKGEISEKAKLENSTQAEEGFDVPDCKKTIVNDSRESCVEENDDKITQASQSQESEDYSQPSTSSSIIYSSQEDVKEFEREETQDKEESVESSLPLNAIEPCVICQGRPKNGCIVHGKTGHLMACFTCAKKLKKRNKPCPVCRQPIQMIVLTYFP", "assay": "Inhibition of wild type Mdm2 at 20 ug/mL after 2 hrs by cell-based luciferase assay"}, "[6]": {"tested_on": "E3 ubiquitin-protein ligase Mdm2 (Homo sapiens), Q00987 [C464A]", "sequence (Q00987 whole entry C464A)": "as the sequence (Q00987 whole entry, looked up) above, with C464A counted along it", "assay": "Inhibition of Mdm2 C464A mutant at 20 ug/mL after 2 hrs by cell-based luciferase assay"}, "RKO": {"tested_on": "RKO", "assay": "Cytotoxicity against human RKO cells after 48 hrs by alamar blue assay", "format": "functional", "conditions": "read-out: LC50 (the source's name)"}, "[7]": {"assay": "Cytotoxicity against human HT1299 cells after 48 hrs by alamar blue assay", "format": "functional", "conditions": "HT1299, 48 h, read-out: LC50 (the source's name)"}, "[8]": {"assay": "Cytotoxicity against human BJeH cells expressing wild type RAS after 48 hrs by alamar blue assay", "format": "functional, cell-based", "conditions": "read-out: LC50 (the source's name)"}, "[9]": {"assay": "Cytotoxicity against human BJeLR cells expressing RAS G12V mutant after 48 hrs by alamar blue assay", "format": "functional, cell-based", "conditions": "read-out: LC50 (the source's name)"}, "MCF7": {"tested_on": "MCF7", "assay": "Cytotoxicity against human MCF7 cells at 20 ug/mL after 48 hrs by alamar blue assay", "format": "functional, cell-based", "outline": "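Each cell line exposed for 48 h to a 2-fold, 12-point dilution series beginning at 20 µg/mL. Viability by Alamar blue; LC50 derived from the curves.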"}, "[10]": {"assay": "Ratio of MEL24 LC50 to compound LC50 for human BJeLR cells expressing RAS G12V mutant", "format": "functional"}, "[11]": {"assay": "Cytotoxicity against human BJeH cells expressing wild type RAS", "format": "functional", "conditions": "read-out: LC50 (the source's name)"}, "[12]": {"assay": "Cytotoxicity against human BJeH-LT cells expressing wild type RAS", "format": "functional", "conditions": "read-out: LC50 (the source's name)"}, "[13]": {"assay": "Cytotoxicity against human BJeLR cells expressing RAS G12V mutant", "format": "functional", "conditions": "read-out: LC50 (the source's name)"}, "[14]": {"assay": "Cytotoxicity against human DRD cells expressing RAS G12V mutant", "format": "functional", "conditions": "read-out: LC50 (the source's name)"}, "[15]": {"assay": "Growth inhibition of human BJeH cells expressing wild type RAS relative to control", "format": "functional", "outline": "(§2)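 Four cell lines treated for 48 h in a two-fold, 7-point dilution series. Viability by Alamar blue reading. LC50 and maximum growth-inhibitory efficacy were tabulated as ± SEM of triplicates.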"}, "[16]": {"assay": "Growth inhibition of human BJeH-LT cells expressing wild type RAS relative to control", "format": "functional", "outline": "as §2"}, "[17]": {"assay": "Growth inhibition of human BJeLR cells expressing RAS G12V mutant relative to control", "format": "functional", "outline": "as §2"}, "[18]": {"assay": "Growth inhibition of human DRD cells expressing RAS G12V mutant relative to control", "format": "functional", "outline": "as §2"}, "[19]": {"assay": "Selectivity ratio of LC50 for human BJeH cells to LC50 for human BJeLR cells expressing RAS G12V mutant", "format": "functional", "outline": "(§3)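 LC50 of BJ-TERT divided by LC50 of the RAS(V12)-transformed line or of DRD cells.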"}, "[20]": {"assay": "Selectivity ratio of LC50 for human BJeH cells to LC50 for human DRD cells", "format": "functional", "outline": "as §3"}, "BJeLR [21]": {"tested_on": "BJeLR", "assay": "Cytotoxicity against human BJeLR cells expressing RAS G12V mutant at 30 uM at 12 hrs by trypan blue staining", "format": "functional, cell-based", "outline": "(§4)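 Time-course in BJ-TERT/LT/ST/RAS^V12 cells exposed for the designated times to erastin (10 µM), test compound (30 µM) or RSL3 (0.57 µM) to follow onset of death. Data representative of duplicate experiments.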"}, "BJeLR [22]": {"tested_on": "BJeLR", "assay": "Cytotoxicity against human BJeLR cells expressing RAS G12V mutant at 30 uM at 24 hrs by trypan blue staining", "format": "functional, cell-based", "outline": "as §4"}, "BJeH [23]": {"tested_on": "BJeH", "assay": "Cytotoxicity against human BJeH cells expressing wild type RAS at 30 uM after 24 hrs by trypan blue staining", "format": "functional, cell-based"}, "BJeLR [24]": {"tested_on": "BJeLR", "assay": "Cytotoxicity against human BJeLR cells expressing RAS G12V mutant at high concentration after 28 hrs by alamar blue assay", "format": "functional, cell-based", "outline": "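BJ-TERT/LT/ST/RAS^V12 cells treated for 28 h across a two-fold, 14-point dilution series. Viability was read by Alamar blue, and caspase 3/7 activation was detected by Apo-ONE in the same cells.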"}, "BJeLR [25]": {"tested_on": "BJeLR", "assay": "Induction of apoptosis in human BJeLR cells expressing RAS G12V mutant assessed as caspase 3 activation after 28 hrs by Apo-One assay", "format": "functional, cell-based", "outline": "as §1"}, "BJeH [26]": {"tested_on": "BJeH", "assay": "Induction of apoptosis in human BJeH cells expressing wild type RAS assessed as caspase 3 activation after 28 hrs by Apo-One assay", "format": "functional, cell-based", "outline": "as §1"}, "HT-1080 [27]": {"tested_on": "HT-1080", "assay": "Cytotoxicity against human HT1080 after 48 hrs by alamar blue assay in presence of z-VAD-fmk", "format": "functional, cell-based", "outline": "(§5)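 HT1080 cells given the test compound together with a rescue agent: deferoxamine 152 µM, α-tocopherol 100 µM, z-VAD-fmk 45 µM or Boc-D-fmk 50 µM. Viability read out afterwards.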"}, "HT-1080 [28]": {"tested_on": "HT-1080", "assay": "Cytotoxicity against human HT1080 after 48 hrs by alamar blue assay in presence of Boc-D-fmk", "format": "functional, cell-based", "outline": "as §5"}, "HT-1080 [29]": {"tested_on": "HT-1080", "assay": "Cytotoxicity against human HT1080 after 48 hrs by alamar blue assay in presence of deferoxamine", "format": "functional, cell-based", "outline": "as §5"}, "HT-1080 [30]": {"tested_on": "HT-1080", "assay": "Cytotoxicity against human HT1080 after 48 hrs by alamar blue assay in presence of alpha-tocopherol", "format": "functional, cell-based", "outline": "as §5"}, "BJeH [31]": {"tested_on": "BJeH", "assay": "Induction of reactive oxygen species production in human BJeH cells expressing wild type RAS after 18 hrs by DCF-based flow cytometric analysis", "format": "functional, cell-based"}, "BJeLR [32]": {"tested_on": "BJeLR", "assay": "Induction of reactive oxygen species production in human BJeLR cells expressing RAS G12V mutant after 18 hrs by DCF-based flow cytometric analysis", "format": "functional, cell-based"}}, "note": "Activity calls are given as the source filed them. The rule behind the calls is not given here.", "data": [{"molecule": "CCOC(=O)C1c2c(c3ccccc3n2C)CCN1C(=O)OC", "note": "(centres undefined)", "values": [{"measurement": "Stability", "setting": "[1]", "result": "Stable"}, {"measurement": "Activity", "setting": "BJeH [2]", "result": "inactive"}, {"measurement": "Stability", "setting": "[3]", "result": "Stable"}, {"measurement": "Activity", "setting": "BJeLR [4]", "result": "inactive"}, {"measurement": "inhibition", "setting": "[5]", "result": "inactive"}, {"measurement": "inhibition", "setting": "[6]", "result": "inactive"}, {"measurement": "CC50", "setting": "RKO", "result": 31.6, "unit": "µM"}, {"measurement": "CC50", "setting": "[7]", "result": 30, "unit": "µM"}, {"measurement": "CC50", "setting": "[8]", "result": 63.2, "unit": "µM"}, {"measurement": "CC50", "setting": "[9]", "result": 6.3, "unit": "µM"}, {"measurement": "Activity", "setting": "MCF7", "result": "inactive"}, {"measurement": "Ratio", "setting": "[10]", "result": 4}, {"measurement": "CC50", "setting": "[11]", "result": 179, "unit": "µM"}, {"measurement": "CC50", "setting": "[12]", "result": 266, "unit": "µM"}, {"measurement": "CC50", "setting": "[13]", "result": 20.3, "unit": "µM"}, {"measurement": "CC50", "setting": "[14]", "result": 102, "unit": "µM"}, {"measurement": "growth inhibition (GI)", "setting": "[15]", "result": 22.1, "unit": "%"}, {"measurement": "growth inhibition (GI)", "setting": "[16]", "result": 8.5, "unit": "%"}, {"measurement": "growth inhibition (GI)", "setting": "[17]", "result": 98.7, "unit": "%"}, {"measurement": "growth inhibition (GI)", "setting": "[18]", "result": 67, "unit": "%"}, {"measurement": "Ratio", "setting": "[19]", "result": 10}, {"measurement": "Ratio", "setting": "[20]", "result": 3}, {"measurement": "Activity", "setting": "BJeLR [21]", "result": "Active"}, {"measurement": "Activity", "setting": "BJeLR [22]", "result": "Active"}, {"measurement": "Activity", "setting": "BJeH [23]", "result": "inactive"}, {"measurement": "Activity", "setting": "BJeLR [24]", "result": "Active"}, {"measurement": "Activity", "setting": "BJeLR [25]", "result": "inactive"}, {"measurement": "Activity", "setting": "BJeH [26]", "result": "inactive"}, {"measurement": "Activity", "setting": "HT-1080 [27]", "result": "Active"}, {"measurement": "Activity", "setting": "HT-1080 [28]", "result": "Active"}, {"measurement": "Activity", "setting": "HT-1080 [29]", "result": "inactive"}, {"measurement": "Activity", "setting": "HT-1080 [30]", "result": "inactive"}, {"measurement": "Activity", "setting": "BJeH [31]", "result": "Active"}, {"measurement": "Activity", "setting": "BJeLR [32]", "result": "Active"}]}]}
